# Measurements reported in ChEMBL document CHEMBL1122702, “Radiohalogen-labeled imaging agents. 3. Compounds for measurement of brain blood flow by emission tomography” (J Med Chem, 1984).
# Experiments:
# Type in all cases: ADME, organism-based
# Rattus norvegicus [1] = organism: Rattus norvegicus; experiment: Ratio of distribution of the [131I]-labeled compound at 5 min in rat brain over uptake in blood
# Procedure, shortened: (§1)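 Male Sprague-Dawley rats (200–300 g, fed ad libitum), ether-anesthetized, got a tail-vein bolus of 0.2 mL saline containing 10–20 μCi 131I compound and were decapitated at the stated time. Organs were weighed and gamma-counted against a serially diluted external standard. Organ/blood ratio was calculated from % dose per gram of organ. Animal numbers per time point were 1–4.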
# Rattus norvegicus [2] = organism: Rattus norvegicus; experiment: The uptake of the 131 I-labeled compound at 5 min was evaluated in rat liver as Percent of injected dose per gram in the organ; details: in vivo
# Procedure, shortened: (§2)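 Male Sprague-Dawley rats (200–300 g, free access to food and water), lightly ether-anesthetized and restrained, received a 0.2 mL saline tail-vein bolus of 10–20 μCi 131I-labeled compound. They were decapitated at the stated time, and organs were excised, weighed and gamma-counted. Percent injected dose was determined against a calibrated external standard made by serial dilution of the injectate. n = 1–4 rats.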
# Rattus norvegicus [3] = organism: Rattus norvegicus; experiment: Ratio of distribution of the [131I]-labeled compound at 5 min in rat kidney over uptake in blood; details: other tissue; procedure, shortened: as §1
# Rattus norvegicus [4] = organism: Rattus norvegicus; experiment: Ratio of distribution of the [131I]-labeled compound at 30 min in rat lung over uptake in blood; details: other tissue, 0.5 h; procedure, shortened: as §1
# Rattus norvegicus [5] = organism: Rattus norvegicus; experiment: The uptake of the 131 I-labeled compound at 30 min was evaluated in rat brain as Percent of injected dose in the total organ; details: in vivo, 0.5 h; procedure, shortened: as §2
# Rattus norvegicus [6] = organism: Rattus norvegicus; experiment: Ratio of distribution of the [131I]-labeled compound at 30 min in rat liver over uptake in blood; details: other tissue, 0.5 h; procedure, shortened: as §1
# Rattus norvegicus [7] = organism: Rattus norvegicus; experiment: The uptake of the 131 I-labeled compound at 30 min was evaluated in rat heart as Percent of injected dose per gram in the organ; details: in vivo, 0.5 h; procedure, shortened: as §2
# Rattus norvegicus [8] = organism: Rattus norvegicus; experiment: The uptake of the 131 I-labeled compound at 5 min was evaluated in rat lung as Percent of injected dose per gram in the organ; details: in vivo; procedure, shortened: as §2
# Rattus norvegicus [9] = organism: Rattus norvegicus; experiment: The uptake of the 131 I-labeled compound at 5 min was evaluated in rat kidney as Percent of injected dose per gram in the organ; details: in vivo; procedure, shortened: as §2
# Rattus norvegicus [10] = organism: Rattus norvegicus; experiment: The uptake of the 131 I-labeled compound at 30 min was evaluated in rat blood as Percent of injected dose per gram in the organ; details: in vivo, 0.5 h; procedure, shortened: as §2
# Rattus norvegicus [11] = organism: Rattus norvegicus; experiment: The uptake of the 131 I-labeled compound at 30 min was evaluated in rat heart as Percent of injected dose in the total organ; details: in vivo, 0.5 h; procedure, shortened: as §2
# Rattus norvegicus [12] = organism: Rattus norvegicus; experiment: The uptake of the 131 I-labeled compound at 30 min was evaluated in rat kidney as Percent of injected dose in the total organ; details: in vivo, 0.5 h; procedure, shortened: as §2
# Rattus norvegicus [13] = organism: Rattus norvegicus; experiment: The uptake of the 131 I-labeled compound at 5 min was evaluated in rat heart as Percent of injected dose per gram in the organ; details: in vivo; procedure, shortened: as §2
# Rattus norvegicus [14] = organism: Rattus norvegicus; experiment: The uptake of the 131 I-labeled compound at 5 min was evaluated in rat liver as Percent of injected dose in the total organ; details: in vivo; procedure, shortened: as §2
# Rattus norvegicus [15] = organism: Rattus norvegicus; experiment: Ratio of distribution of the [131I]-labeled compound at 30 min in rat kidney over uptake in blood; details: other tissue, 0.5 h; procedure, shortened: as §1
# Rattus norvegicus [16] = organism: Rattus norvegicus; experiment: The uptake of the 131 I-labeled compound at 30 min was evaluated in rat brain as Percent of injected dose per gram in the organ; details: in vivo, 0.5 h; procedure, shortened: as §2
# Rattus norvegicus [17] = organism: Rattus norvegicus; experiment: The uptake of the 131 I-labeled compound at 5 min was evaluated in rat blood as Percent of injected dose per gram in the organ; details: in vivo; procedure, shortened: as §2
# Rattus norvegicus [18] = organism: Rattus norvegicus; experiment: Ratio of distribution of the [131I]-labeled compound at 30 min in rat brain over uptake in blood; details: 0.5 h; procedure, shortened: as §1
# Rattus norvegicus [19] = organism: Rattus norvegicus; experiment: The uptake of the 131 I-labeled compound at 5 min was evaluated in rat kidney as Percent of injected dose in the total organ; details: in vivo; procedure, shortened: as §2
# Rattus norvegicus [20] = organism: Rattus norvegicus; experiment: Ratio of distribution of the [131I]-labeled compound at 5 min in rat lung over uptake in blood; details: other tissue; procedure, shortened: as §1
# Rattus norvegicus [21] = organism: Rattus norvegicus; experiment: The uptake of the 131 I-labeled compound at 5 min was evaluated in rat brain as Percent of injected dose in the total organ; details: in vivo; procedure, shortened: as §2
# Rattus norvegicus [22] = organism: Rattus norvegicus; experiment: The uptake of the 131 I-labeled compound at 30 min was evaluated in rat liver as Percent of injected dose in the total organ; details: in vivo, 0.5 h; procedure, shortened: as §2
# Rattus norvegicus [23] = organism: Rattus norvegicus; experiment: The uptake of the 131 I-labeled compound at 5 min was evaluated in rat heart as Percent of injected dose in the total organ; details: in vivo; procedure, shortened: as §2
# Rattus norvegicus [24] = organism: Rattus norvegicus; experiment: The uptake of the 131 I-labeled compound at 30 min was evaluated in rat kidney as Percent of injected dose per gram in the organ; details: in vivo, 0.5 h; procedure, shortened: as §2
# Rattus norvegicus [25] = organism: Rattus norvegicus; experiment: The uptake of the 131 I-labeled compound at 30 min was evaluated in rat liver as Percent of injected dose per gram in the organ; details: in vivo, 0.5 h; procedure, shortened: as §2
# Rattus norvegicus [26] = organism: Rattus norvegicus; experiment: Ratio of distribution of the [131I]-labeled compound at 5 min in rat heart over uptake in blood; details: other tissue; procedure, shortened: as §1
# Rattus norvegicus [27] = organism: Rattus norvegicus; experiment: The uptake of the 131 I-labeled compound at 5 min was evaluated in rat brain as Percent of injected dose per gram in the organ; details: in vivo; procedure, shortened: as §2
# Rattus norvegicus [28] = organism: Rattus norvegicus; experiment: Ratio of distribution of the [131I]-labeled compound at 30 min in rat heart over uptake in blood; details: other tissue, 0.5 h; procedure, shortened: as §1
# Rattus norvegicus [29] = organism: Rattus norvegicus; experiment: The uptake of the 131 I-labeled compound at 30 min was evaluated in rat lung as Percent of injected dose per gram in the organ; details: in vivo, 0.5 h; procedure, shortened: as §2
# Rattus norvegicus [30] = organism: Rattus norvegicus; experiment: Ratio of distribution of the [131I]-labeled compound at 5 min in rat liver over uptake in blood; details: other tissue; procedure, shortened: as §1
smiles,measurement,setting,value
COc1cc(CC(C)NO)c(OC)cc1I (stereo not given),Ratio,Rattus norvegicus [1],3.6
same,Dose,Rattus norvegicus [2],1.5%
same,Ratio,Rattus norvegicus [3],6.8
same,Ratio,Rattus norvegicus [4],21
same,Dose,Rattus norvegicus [5],1.2%
same,Ratio,Rattus norvegicus [6],4.5
same,Dose,Rattus norvegicus [7],0.3%
same,Dose,Rattus norvegicus [8],2%
same,Dose,Rattus norvegicus [9],1.4%
same,Dose,Rattus norvegicus [10],0.16%
same,Dose,Rattus norvegicus [11],0.24%
same,Dose,Rattus norvegicus [12],2.1%
same,Dose,Rattus norvegicus [13],0.66%
same,Dose,Rattus norvegicus [14],8.6%
same,Ratio,Rattus norvegicus [15],7.5
same,Dose,Rattus norvegicus [16],0.63%
same,Dose,Rattus norvegicus [17],0.19%
same,Ratio,Rattus norvegicus [18],3.9
same,Dose,Rattus norvegicus [19],2.5%
same,Ratio,Rattus norvegicus [20],12
same,Dose,Rattus norvegicus [21],1.2%
same,Dose,Rattus norvegicus [22],6.6%
same,Dose,Rattus norvegicus [23],0.8%
same,Dose,Rattus norvegicus [24],1.2%
same,Dose,Rattus norvegicus [25],0.72%
same,Ratio,Rattus norvegicus [26],3.6
same,Dose,Rattus norvegicus [27],0.69%
same,Ratio,Rattus norvegicus [28],1.9
same,Dose,Rattus norvegicus [29],3.3%
same,Ratio,Rattus norvegicus [30],9.5
